In assay [1] the test system is Pseudomonas fluorescens. The assay is described as follows: Antimicrobial activity against Pseudomonas fluorescens after 18 hrs by broth microdilution method. The format is functional. In short, it runs like this: (§1)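 Broth microdilution MIC; inoculum 5 × 10^5 cfu/mL; compounds tested over 1024-1 μg/mL; plates incubated 18 h at 35 °C in ambient air; MIC taken as the read-out after incubation.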

The test system of assay [2] is Staphylococcus aureus. The assay is described as follows: Antimicrobial activity against methicillin-resistant Staphylococcus aureus after 18 hrs by broth microdilution method. The format is functional. In short, it runs like this:
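Broth microdilution MIC. Inoculum 5 × 10^5 cfu/mL. Concentration range 1024-1 μg/mL. Plates incubated 18 h at 35 °C in ambient air. The MIC was read at the end of incubation.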

In assay [3] the test system is SW1990. The assay is described as follows: Cytotoxicity against human SW1990 cells. The format is functional, cell-based.
In assay [4] the test system is Pseudomonas aeruginosa. Description: Antimicrobial activity against Pseudomonas aeruginosa after 18 hrs by broth microdilution method. The format is functional. In short, it runs like this:
as §1

Assay [5] has as its system Candida albicans. The assay is described as follows: Antimicrobial activity against Candida albicans after 18 hrs by broth microdilution method. The format is functional. The method, boiled down:
as §1

Assay [6] concerns Bacillus subtilis. Description: Antimicrobial activity against Bacillus subtilis after 18 hrs by broth microdilution method. The format is functional. In short, it runs like this:
as §1

Assay [7] has as its system DU-145. The assay is described as follows: Cytotoxicity against human DU145 cells. The format is functional, cell-based.
The subject of assay [8] is HepG2. The assay is described as follows: Cytotoxicity against human HepG2 cells. The format is functional, cell-based.
For assay [9], the system named is HeLa. The assay is described as follows: Cytotoxicity against human HeLa cells. The format is functional, cell-based.
Assay [10] relates to NCI-H460. The assay is described as follows: Cytotoxicity against human NCI-H460 cells. The format is functional, cell-based.
Assay [11] deals with SMMC-7721. The assay is described as follows: Cytotoxicity against human SMMC7721 cells. The format is functional, cell-based.
The test system of assay [12] is MCF7. The assay is described as follows: Cytotoxicity against human MCF7 cells. The format is functional, cell-based.

Converted amounts (≈) assume the structure as drawn. The source made the active and inactive calls. The calls are words filed in the database; no cut-off is given here.

Data on 9 compounds can be found in ChEMBL document CHEMBL1687861, “Comazaphilones A-F, azaphilone derivatives from the marine sediment-derived fungus Penicillium commune QSD-17” (J Nat Prod, 2011).

As to `C/C=C/C1=CC2=C(CO1)C(=O)[C@](C)(O)[C@H](OC(=O)c1c(C)cc(O)cc1O)C2` [COMAZAPHILONE D], the MIC in assay [1] was 16 µg/mL (≈ 41.4 µM); in [2], 32 µg/mL (≈ 82.8 µM); in [4], more than 256 µg/mL; in [5] it was more than 256 µg/mL; in assay [6] it was more than 256 µg/mL. This compound also registered an IC50 in [3] of 51 µM.
In turn, `O=c1[nH]cc(F)c(=O)[nH]1` [FLUOROURACIL] showed a 50% inhibitory concentration (IC50) in assay [3] of 120 µM.
`CCCC1=CC2=C(CO1)C(=O)[C@](C)(OC(=O)c1c(C)cc(O)cc1OC)[C@H](O)C2` [COMAZAPHILONE A]: the MIC in assay [1], in assay [2], in [4], in [5] and in assay [6] was more than 256 µg/mL in each case. In addition, the result in [7], in assay [8], in assay [9], in assay [10], in assay [11] and in [12] was inactive.
With `CCCC1=CC2=C(CO1)C(=O)[C@](C)(OC(=O)c1c(C)cc(O)c(O)c1OC)[C@H](O)C2` [COMAZAPHILONE B], the MIC in assay [1] was 128 µg/mL (≈ 306 µM); in assay [2], 128 µg/mL (≈ 306 µM); in [4], more than 256 µg/mL; in assay [5], more than 256 µg/mL; in [6] it was 64 µg/mL (≈ 153 µM). The outcome in assay [7], in assay [8], in assay [9], in [10], in [11] and in assay [12] was inactive.
Take NYSTATIN: the MIC in assay [5] was found to be 2 µM.
With `CCCC1=CC2=C(CO1)C(=O)[C@](C)(O)[C@H](OC(=O)c1c(C)cc(O)c(O)c1OC)C2` [COMAZAPHILONE F], the MIC in [1] was 64 µg/mL (≈ 153 µM); in [2], 128 µg/mL (≈ 306 µM); in assay [4] it was more than 256 µg/mL; in [5], more than 256 µg/mL; in [6], 128 µg/mL (≈ 306 µM). The IC50 in [3] turned out to be 53 µM.
`C/C=C/C1=CC2=C(CO1)C(=O)[C@](C)(OC(=O)c1c(C)cc(O)c(O)c1OC)[C@H](O)C2` [COMAZAPHILONE C]: the MIC is 64 µg/mL (≈ 154 µM) in [1]; 16 µg/mL (≈ 38.4 µM) in [2]; more than 256 µg/mL in assay [4]; more than 256 µg/mL in assay [5]; 32 µg/mL (≈ 76.8 µM) in assay [6]. The result in [7], in assay [8], in [9], in assay [10], in assay [11] and in [12] was inactive.
On to `CC1(C)S[C@@H]2[C@H](NC(=O)[C@H](N)c3ccccc3)C(=O)N2[C@H]1C(=O)O` [AMPICILLIN], for which the MIC in assay [1] amounted to 4 µg/mL (≈ 11.4 µM); in assay [2], 8 µg/mL (≈ 22.9 µM); in assay [4], 2 µg/mL (≈ 5.72 µM); in assay [6] it was 4 µg/mL (≈ 11.4 µM).
As to `C/C=C/C1=CC2=C(CO1)C(=O)[C@](C)(O)[C@H](OC(=O)c1c(C)cc(O)c(O)c1OC)C2` [COMAZAPHILONE E], the MIC is 32 µg/mL (≈ 76.8 µM) in [1]; more than 256 µg/mL in assay [2]; more than 256 µg/mL in assay [4]; more than 256 µg/mL in assay [5]; 16 µg/mL (≈ 38.4 µM) in [6]. In assay [3], this compound came in with an IC50 of 26 µM.
